Measured values taken from ChEMBL document CHEMBL4706613, “Novel 3-substituted coumarins as selective human carbonic anhydrase IX and XII inhibitors: Synthesis, biological and molecular dynamics analysis” (Eur J Med Chem, 2021).
pKi: −log10 of the molar value.

Assays:
Carbonic anhydrase 9 [1] = target: T1, Carbonic anhydrase 9 (Homo sapiens, UniProt Q16790); experiment: Inhibition of human CA9 preincubated for 6 hrs by phenol red dye based stopped flow CO2 hydration assay
In short: (§1)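 Ki values are the mean of three separate assays, with errors within ±5–10% of the reported values. Coumarin derivatives were incubated with the enzyme for 6 h before measurement.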

Carbonic anhydrase 12 = Carbonic anhydrase 12 (Homo sapiens, UniProt O43570); experiment: Inhibition of human CA12 preincubated for 6 hrs by phenol red dye based stopped flow CO2 hydration assay
Carbonic anhydrase 2 [2] = target: T2, Carbonic anhydrase 2 (Homo sapiens, UniProt P00918); experiment: Inhibition of human CA2 preincubated for 6 hrs by phenol red dye based stopped flow CO2 hydration assay; in short: as §1
Carbonic anhydrase 1 [3] = target: T3, Carbonic anhydrase 1 (Homo sapiens, UniProt P00915); experiment: Inhibition of human CA1 preincubated for 6 hrs by phenol red dye based stopped flow CO2 hydration assay; in short: as §1
Carbonic anhydrase 9 [4] = target: T1, Carbonic anhydrase 9; experiment: Inhibition of human CA9 preincubated for 15 mins by phenol red dye based stopped flow CO2 hydration assay
Carbonic anhydrase 2 [5] = target: T2, Carbonic anhydrase 2; experiment: Inhibition of human CA2 preincubated for 15 mins by phenol red dye based stopped flow CO2 hydration assay
Carbonic anhydrase 1 [6] = target: T3, Carbonic anhydrase 1; experiment: Inhibition of human CA1 preincubated for 15 mins by phenol red dye based stopped flow CO2 hydration assay

T3 sequence (P00915 whole entry): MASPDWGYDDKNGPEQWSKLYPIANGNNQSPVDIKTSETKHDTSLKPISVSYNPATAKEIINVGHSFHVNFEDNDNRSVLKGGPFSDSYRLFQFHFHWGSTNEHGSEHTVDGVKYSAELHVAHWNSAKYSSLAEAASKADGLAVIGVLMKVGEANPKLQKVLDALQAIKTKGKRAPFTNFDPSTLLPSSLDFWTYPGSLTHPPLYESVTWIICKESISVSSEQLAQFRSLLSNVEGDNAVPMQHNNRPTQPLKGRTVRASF
Sequence of Carbonic anhydrase 12 (O43570 whole entry): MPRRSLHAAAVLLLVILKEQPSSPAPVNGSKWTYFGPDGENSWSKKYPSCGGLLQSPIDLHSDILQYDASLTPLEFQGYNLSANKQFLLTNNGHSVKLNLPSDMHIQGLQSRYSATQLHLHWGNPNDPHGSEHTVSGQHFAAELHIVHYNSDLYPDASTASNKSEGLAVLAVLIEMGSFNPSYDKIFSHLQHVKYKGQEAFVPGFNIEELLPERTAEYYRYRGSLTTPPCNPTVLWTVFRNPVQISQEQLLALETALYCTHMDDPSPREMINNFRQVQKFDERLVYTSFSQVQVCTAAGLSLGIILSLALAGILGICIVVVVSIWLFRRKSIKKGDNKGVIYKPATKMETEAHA

SMILES	pKi (Carbonic anhydrase 9 [1])	pKi (Carbonic anhydrase 12)	pKi (Carbonic anhydrase 2 [2])	pKi (Carbonic anhydrase 1 [3])	pKi (Carbonic anhydrase 9 [4])	pKi (Carbonic anhydrase 2 [5])	pKi (Carbonic anhydrase 1 [6])
O=C(CS(=O)(=O)c1ccccc1)c1cc2ccccc2oc1=O	7.38	7.22	< 4.00	< 4.00	–	–	–
C/C(=N\Nc1ccc(S(N)(=O)=O)cc1)c1cc2ccccc2oc1=O	–	–	–	–	7.36	–	–
C/C(=N\Nc1ccc(S(N)(=O)=O)cc1)c1cc2cc(Br)ccc2oc1=O	–	–	–	–	7.62	–	–
O=C(N/N=C(\CS(=O)(=O)c1ccccc1)c1cc2ccccc2oc1=O)c1ccccc1	4.80	–	< 4.00	< 4.00	–	–	–
O=c1oc2ccccc2cc1/C(CS(=O)(=O)c1ccccc1)=N/Nc1ccccc1	5.82	–	< 4.00	< 4.00	–	–	–
NS(=O)(=O)c1ccc(N/N=C(\CS(=O)(=O)c2ccccc2)c2cc3cc(Br)ccc3oc2=O)cc1	–	–	–	–	7.20	6.56	5.46
Cc1ccc(S(=O)(=O)C/C(=N\Nc2ccccc2)c2cc3ccccc3oc2=O)cc1	5.40	–	< 4.00	< 4.00	–	–	–
Cc1ccc(S(=O)(=O)CC(=O)c2cc3cc(Br)ccc3oc2=O)cc1	7.06	–	< 4.00	< 4.00	–	–	–
C/C(=N\NC(=O)c1ccc(S(N)(=O)=O)cc1)c1cc2ccccc2oc1=O	–	–	–	–	7.50	7.58	7.11
Cc1ccc(S(=O)(=O)C/C(=N\NC(=O)c2ccc(S(N)(=O)=O)cc2)c2cc3ccccc3oc2=O)cc1	–	–	–	–	7.38	6.44	5.87
O=c1oc2ccc(Br)cc2cc1/C(CS(=O)(=O)c1ccccc1)=N/Nc1ccccc1	5.33	–	< 4.00	< 4.00	–	–	–
Cc1ccc(S(=O)(=O)C/C(=N\Nc2ccc(S(N)(=O)=O)cc2)c2cc3cc(Br)ccc3oc2=O)cc1	–	–	–	–	–	6.27	5.40
Cc1ccc(S(=O)(=O)C/C(=N\Nc2ccc(S(N)(=O)=O)cc2)c2cc3ccccc3oc2=O)cc1	–	–	–	–	7.12	6.25	5.59
NS(=O)(=O)c1ccc(C(=O)N/N=C(\CS(=O)(=O)c2ccccc2)c2cc3ccccc3oc2=O)cc1	–	–	–	–	7.73	6.65	5.81
C/C(=N\NC(=O)c1ccc(S(N)(=O)=O)cc1)c1cc2cc(Br)ccc2oc1=O	–	–	–	–	7.70	7.92	7.03
NS(=O)(=O)c1ccc(N/N=C(\CS(=O)(=O)c2ccccc2)c2cc3ccccc3oc2=O)cc1	–	–	–	–	7.05	6.35	6.08
Cc1ccc(S(=O)(=O)C/C(=N\Nc2ccccc2)c2cc3cc(Br)ccc3oc2=O)cc1	5.09	–	< 4.00	< 4.00	–	–	–
O=C(N/N=C(\CS(=O)(=O)c1ccccc1)c1cc2cc(Br)ccc2oc1=O)c1ccccc1	5.05	–	< 4.00	< 4.00	–	–	–
O=C(CS(=O)(=O)c1ccccc1)c1cc2cc(Br)ccc2oc1=O	7.12	–	< 4.00	< 4.00	–	–	–
Cc1ccc(S(=O)(=O)CC(=O)c2cc3ccccc3oc2=O)cc1	7.18	–	< 4.00	< 4.00	–	–	–
